Assay results published in BindingDB's records for doi:10.1021/jm020820h (2002).

What was measured:
[1] = Effective concentration required to inhibit HIV-1 induced cytopathicity in CEM cell culture by 50%.
[2] = Effective concentration required to inhibit HIV-1 induced cytopathicity in MT-4 cell culture by 50%.
[3] = target: T1, Reverse transcriptase/RNaseH (Human immunodeficiency virus 1, UniProt Q72547); assay: Effective concentration required to inhibit HIV-1 induced cytopathicity in MT-4 cell culture by 50%.
Procedure, shortened: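 MT-4 cells at 3 × 10⁵/mL infected with HIV-1 or HIV-2 at ~100 CCID₅₀ per mL, mixed 1:1 with compound dilutions. Cytopathicity read by trypan blue dye exclusion after 5 days. EC₅₀ is the concentration giving 50% protection against the virus-induced loss of cell viability.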

[4] = target: T1, Reverse transcriptase/RNaseH; assay: Effective concentration required to inhibit HIV-1 induced cytopathicity in CEM cell culture by 50%.
Procedure, shortened: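 CEM cells at 4 × 10⁵/mL infected with HIV-1 or HIV-2 at ~100 CCID₅₀ per mL, mixed 1:1 with compound dilutions. Giant cell formation scored microscopically after 4 days. EC₅₀ is the concentration inhibiting virus-induced cytopathicity by 50%.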

Structure (SMILES) | EC50 [1] [µM] | EC50 [2] [µM] | EC50 [3] [µM] | EC50 [4] [µM]
Cc1cn(C2OC(CO[Si](C)(C)C(C)(C)C)C3(OS(=O)(=O)C=C3N)C2O[Si](C)(C)C(C)(C)C)c(=O)n(C)c1=O (configuration not stated) | 0.04 | – | – | –
Cc1cn(C2OC(CO[Si](C)(C)C(C)(C)C)C3(OS(=O)(=O)C(Br)=C3N)C2O[Si](C)(C)C(C)(C)C)c(=O)[nH]c1=O (configuration not stated) | 0.85 | 0.93 | – | –
CC=C1C(=N)C2(OS1(=O)=O)C(CO[Si](C)(C)C(C)(C)C)OC(n1cc(C)c(=O)[nH]c1=O)C2O[Si](C)(C)C(C)(C)C (configuration not stated) | – | – | 3.2 | 4
CC=C1C(=N)C2(OS1(=O)=O)C(CO)OC(n1cc(C)c(=O)[nH]c1=O)C2O[Si](C)(C)C(C)(C)C (configuration not stated) | – | – | 23 | 15
COC(=O)CC=C1C(=N)C2(OS1(=O)=O)C(CO[Si](C)(C)C(C)(C)C)OC(n1cc(C)c(=O)[nH]c1=O)C2O[Si](C)(C)C(C)(C)C (configuration not stated) | – | – | 3.7 | 3
Cc1cn(C2OC(CO[Si](C)(C)C(C)(C)C)C3(OS(=O)(=O)C(=CCCO)C3=N)C2O[Si](C)(C)C(C)(C)C)c(=O)n(C)c1=O (configuration not stated) | – | – | 5.9 | 2.8
CC1=C(N)C2(OS1(=O)=O)C(CO[Si](C)(C)C(C)(C)C)OC(n1cc(C)c(=O)n(C)c1=O)C2O[Si](C)(C)C(C)(C)C (configuration not stated) | 2.2 | 0.25 | – | –
Cc1cn(C2OC(CO[Si](C)(C)C(C)(C)C)C3(OS(=O)(=O)C(c4ccsc4)=C3N)C2O[Si](C)(C)C(C)(C)C)c(=O)n(C)c1=O (configuration not stated) | – | 2.3 | – | –
Cc1cn(C2OC(CO[Si](C)(C)C(C)(C)C)C3(OS(=O)(=O)C(I)=C3N)C2O[Si](C)(C)C(C)(C)C)c(=O)n(C)c1=O (configuration not stated) | – | 0.11 | – | –
Cc1cn(C2OC(CO[Si](C)(C)C(C)(C)C)C3(OS(=O)(=O)C(c4ccccc4)=C3N)C2O[Si](C)(C)C(C)(C)C)c(=O)n(C)c1=O (configuration not stated) | – | 1.7 | – | –
CCOC(=O)CC=C1C(=N)C2(OS1(=O)=O)C(CO[Si](C)(C)C(C)(C)C)OC(n1cc(C)c(=O)[nH]c1=O)C2O[Si](C)(C)C(C)(C)C (configuration not stated) | – | – | 10 | 3.5
Cc1cn(C2OC(CO[Si](C)(C)C(C)(C)C)C3(OS(=O)(=O)C(c4ccccc4)=C3N)C2O[Si](C)(C)C(C)(C)C)c(=O)[nH]c1=O (configuration not stated) | 2.5 | 6.7 | – | –
COC(=O)CC=C1C(=N)C2(OS1(=O)=O)C(CO[Si](C)(C)C(C)(C)C)OC(n1cc(C)c(=O)n(C)c1=O)C2O[Si](C)(C)C(C)(C)C (configuration not stated) | – | – | 2.9 | 0.98
CNC1=C(C)S(=O)(=O)OC12C(CO[Si](C)(C)C(C)(C)C)OC(n1cc(C)c(=O)n(C)c1=O)C2O[Si](C)(C)C(C)(C)C (configuration not stated) | > 100 | > 250 | – | –
Cc1cn([C@@H]2O[C@H](CO[Si](C)(C)C(C)(C)C)[C@@]3(OS(=O)(=O)C(=CCCO)C3=N)[C@H]2O[Si](C)(C)C(C)(C)C)c(=O)[nH]c1=O [1-[(5R,6R,8R,9R)-4-amino-9-(tert-butyl-dimethyl-silanyloxy)-6-(tert-butyl-dimethyl-silanyloxymethyl)-3-(3-hydroxy-propenyl)-2,2-dioxo-1,7-dioxa-2lambda*6*-thia-spiro[4.4]non-3-en-8-yl]-5-methyl-1H-pyrimidine-2,4-dione] | – | – | 6.6 | –
Cc1cn([C@@H]2O[C@H](CO[Si](C)(C)C(C)(C)C)[C@@]3(OS(=O)(=O)C(I)=C3N)[C@H]2O[Si](C)(C)C(C)(C)C)c(=O)[nH]c1=O [1-[(5R,6R,8R,9R)-4-amino-9-(tert-butyl-dimethyl-silanyloxy)-6-(tert-butyl-dimethyl-silanyloxymethyl)-3-iodo-2,2-dioxo-1,7-dioxa-2lambda*6*-thia-spiro[4.4]non-3-en-8-yl]-5-methyl-1H-pyrimidine-2,4-dione] | 0.06 | 0.12 | – | –
